Source: ChEMBL document CHEMBL1147918, “Novel 5-substituted 1-pyrazolol analogues of ibotenic acid: synthesis and pharmacology at glutamate receptors” (Bioorg Med Chem, 2007)

Assays:
[1] = molecular target: T1, Metabotropic glutamate receptor 1 (Rattus norvegicus, UniProt P23385); test: Agonist activity at rat mGluR1a receptor expressed in CHO cells assessed as effect on intracellular calcium level; assay type: functional, cell-based
How it was run: (§1)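 Means of at least three independent experiments, expressed as pEC50 or pKi ± SEM.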

[2] = Displacement of [3H]AMPA from AMPA receptor in rat cortical membrane; assay type: cell membranes
How it was run: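 Rat brain membranes prepared per Ransom and Stec; native AMPA receptor affinity measured with 5 nM [3H]AMPA. Means of at least three to four independent experiments; values as pIC50 or pKi ± SEM.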

[3] = Displacement of [3H]KA from KA receptor in rat cortical membrane; assay type: cell membranes
How it was run: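 Native kainate receptor binding on rat brain membranes (Ransom and Stec preparation) using 5 nM [3H]KA. Means of at least three to four independent experiments, reported as pIC50 or pKi ± SEM.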

[4] = molecular target: T2, Metabotropic glutamate receptor 2 (Rattus norvegicus, UniProt P31421); test: (§2) Agonist activity at rat mGluR2 receptor expressed in CHO cells assessed as effect on intracellular cAMP level; assay type: functional, cell-based; how it was run: as §1
[5] = molecular target: Metabotropic glutamate receptor 2 (Rattus norvegicus) (UniProt P31421); test: as §2; assay type: functional, cell-based; how it was run: as §1
[6] = molecular target: Metabotropic glutamate receptor 4 (Rattus norvegicus, UniProt P31423); test: Agonist activity at rat mGluR4 receptor expressed in CHO cells assessed as effect on intracellular cAMP level; assay type: functional, cell-based; how it was run: as §1
Glutamate NMDA receptor = test: Displacement of [3H]CGP39653 from NMDA receptor in rat cortical membrane; assay type: cell membranes
How it was run: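 NMDA receptor affinity on rat brain membranes prepared per Ransom and Stec, radioligand 2 nM [3H]CGP39653. Means of at least three to four independent experiments; pIC50 or pKi ± SEM.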

[7] = molecular target: T2, Metabotropic glutamate receptor 2; test: Antagonist activity at rat mGluR2 receptor expressed in CHO cells assessed as effect on intracellular cAMP level; assay type: functional, cell-based; how it was run: as §1
[8] = molecular target: T1, Metabotropic glutamate receptor 1; test: Antagonist activity at rat mGluR1a receptor expressed in CHO cells assessed as effect on intracellular calcium level; assay type: functional, cell-based; how it was run: as §1

Chain of Metabotropic glutamate receptor 4 (P31423 whole entry): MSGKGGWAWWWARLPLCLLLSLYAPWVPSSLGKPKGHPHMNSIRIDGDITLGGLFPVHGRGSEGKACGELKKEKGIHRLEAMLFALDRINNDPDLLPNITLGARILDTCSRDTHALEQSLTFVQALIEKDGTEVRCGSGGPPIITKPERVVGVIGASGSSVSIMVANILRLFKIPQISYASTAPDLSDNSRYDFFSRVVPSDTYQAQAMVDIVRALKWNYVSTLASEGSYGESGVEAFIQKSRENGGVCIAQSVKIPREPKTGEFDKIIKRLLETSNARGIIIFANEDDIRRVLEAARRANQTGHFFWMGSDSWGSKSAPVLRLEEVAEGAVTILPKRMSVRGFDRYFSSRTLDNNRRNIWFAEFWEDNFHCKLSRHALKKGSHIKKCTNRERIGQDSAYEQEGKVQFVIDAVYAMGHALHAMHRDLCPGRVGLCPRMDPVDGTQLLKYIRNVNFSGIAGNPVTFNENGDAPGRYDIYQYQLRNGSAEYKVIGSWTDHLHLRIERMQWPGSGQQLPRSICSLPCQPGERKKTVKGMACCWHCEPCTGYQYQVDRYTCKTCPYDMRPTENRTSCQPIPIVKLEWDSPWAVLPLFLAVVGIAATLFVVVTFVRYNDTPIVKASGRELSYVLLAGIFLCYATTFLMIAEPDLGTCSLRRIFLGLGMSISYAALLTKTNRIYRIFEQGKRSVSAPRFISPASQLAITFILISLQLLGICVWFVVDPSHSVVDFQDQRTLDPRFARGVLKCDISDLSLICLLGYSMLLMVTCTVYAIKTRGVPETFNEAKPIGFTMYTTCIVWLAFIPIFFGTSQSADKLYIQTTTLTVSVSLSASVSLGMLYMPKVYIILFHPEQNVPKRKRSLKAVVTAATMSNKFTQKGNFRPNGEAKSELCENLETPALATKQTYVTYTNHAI
T1 sequence (P23385 whole entry): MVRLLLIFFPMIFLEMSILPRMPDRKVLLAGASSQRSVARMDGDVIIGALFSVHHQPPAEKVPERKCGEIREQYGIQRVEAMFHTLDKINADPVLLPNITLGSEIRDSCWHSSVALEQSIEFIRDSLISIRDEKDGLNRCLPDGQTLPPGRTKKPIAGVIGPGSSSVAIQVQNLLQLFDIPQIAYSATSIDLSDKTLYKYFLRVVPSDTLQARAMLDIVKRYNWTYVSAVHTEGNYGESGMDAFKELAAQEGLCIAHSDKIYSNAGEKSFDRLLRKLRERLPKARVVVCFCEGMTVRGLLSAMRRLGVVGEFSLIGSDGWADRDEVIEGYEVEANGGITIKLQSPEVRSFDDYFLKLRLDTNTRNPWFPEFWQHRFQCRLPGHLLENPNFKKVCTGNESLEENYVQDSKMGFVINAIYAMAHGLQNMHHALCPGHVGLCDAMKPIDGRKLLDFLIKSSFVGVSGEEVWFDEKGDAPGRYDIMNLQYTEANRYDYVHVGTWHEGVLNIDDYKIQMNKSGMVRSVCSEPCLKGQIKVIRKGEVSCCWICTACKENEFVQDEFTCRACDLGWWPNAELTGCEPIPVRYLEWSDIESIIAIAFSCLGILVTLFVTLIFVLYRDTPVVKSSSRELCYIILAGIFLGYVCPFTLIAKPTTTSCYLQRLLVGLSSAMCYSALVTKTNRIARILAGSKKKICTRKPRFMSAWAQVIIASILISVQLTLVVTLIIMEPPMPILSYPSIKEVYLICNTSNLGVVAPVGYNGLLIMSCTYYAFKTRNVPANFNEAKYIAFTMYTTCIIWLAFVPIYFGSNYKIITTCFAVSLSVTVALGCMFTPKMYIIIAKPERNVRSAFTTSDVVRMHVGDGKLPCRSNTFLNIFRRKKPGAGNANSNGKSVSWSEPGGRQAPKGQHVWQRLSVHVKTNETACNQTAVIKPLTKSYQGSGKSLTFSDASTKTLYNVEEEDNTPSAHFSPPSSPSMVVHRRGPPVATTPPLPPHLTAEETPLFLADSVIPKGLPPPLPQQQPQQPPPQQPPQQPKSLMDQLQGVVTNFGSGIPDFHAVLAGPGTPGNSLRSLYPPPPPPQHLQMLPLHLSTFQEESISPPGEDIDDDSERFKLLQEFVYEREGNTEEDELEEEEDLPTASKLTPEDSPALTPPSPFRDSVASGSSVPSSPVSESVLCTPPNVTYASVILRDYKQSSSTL
T2 sequence (P31421 whole entry): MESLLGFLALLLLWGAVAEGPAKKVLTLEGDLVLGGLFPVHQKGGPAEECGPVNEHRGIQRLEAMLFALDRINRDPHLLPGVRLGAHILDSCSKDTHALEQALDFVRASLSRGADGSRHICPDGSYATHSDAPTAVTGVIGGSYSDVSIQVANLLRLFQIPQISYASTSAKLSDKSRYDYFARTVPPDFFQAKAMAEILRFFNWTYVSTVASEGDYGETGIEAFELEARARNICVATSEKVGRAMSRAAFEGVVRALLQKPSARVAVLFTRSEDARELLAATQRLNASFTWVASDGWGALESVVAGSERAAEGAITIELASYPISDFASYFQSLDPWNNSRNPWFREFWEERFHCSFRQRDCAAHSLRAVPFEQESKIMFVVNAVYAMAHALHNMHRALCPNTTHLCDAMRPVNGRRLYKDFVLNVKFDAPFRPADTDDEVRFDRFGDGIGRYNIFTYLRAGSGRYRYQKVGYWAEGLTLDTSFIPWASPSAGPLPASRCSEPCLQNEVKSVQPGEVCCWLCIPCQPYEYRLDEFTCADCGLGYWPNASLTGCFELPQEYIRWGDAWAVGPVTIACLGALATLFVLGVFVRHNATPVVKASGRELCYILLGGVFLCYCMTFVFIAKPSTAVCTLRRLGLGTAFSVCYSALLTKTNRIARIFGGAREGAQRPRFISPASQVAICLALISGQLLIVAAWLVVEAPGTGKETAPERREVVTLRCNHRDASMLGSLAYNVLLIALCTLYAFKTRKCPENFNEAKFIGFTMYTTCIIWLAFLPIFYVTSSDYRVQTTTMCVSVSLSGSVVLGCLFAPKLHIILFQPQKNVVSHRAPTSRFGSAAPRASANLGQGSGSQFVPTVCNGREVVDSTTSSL
Chain of Metabotropic glutamate receptor 2 (Rattus norvegicus) (P31421 19-872 limits assumed): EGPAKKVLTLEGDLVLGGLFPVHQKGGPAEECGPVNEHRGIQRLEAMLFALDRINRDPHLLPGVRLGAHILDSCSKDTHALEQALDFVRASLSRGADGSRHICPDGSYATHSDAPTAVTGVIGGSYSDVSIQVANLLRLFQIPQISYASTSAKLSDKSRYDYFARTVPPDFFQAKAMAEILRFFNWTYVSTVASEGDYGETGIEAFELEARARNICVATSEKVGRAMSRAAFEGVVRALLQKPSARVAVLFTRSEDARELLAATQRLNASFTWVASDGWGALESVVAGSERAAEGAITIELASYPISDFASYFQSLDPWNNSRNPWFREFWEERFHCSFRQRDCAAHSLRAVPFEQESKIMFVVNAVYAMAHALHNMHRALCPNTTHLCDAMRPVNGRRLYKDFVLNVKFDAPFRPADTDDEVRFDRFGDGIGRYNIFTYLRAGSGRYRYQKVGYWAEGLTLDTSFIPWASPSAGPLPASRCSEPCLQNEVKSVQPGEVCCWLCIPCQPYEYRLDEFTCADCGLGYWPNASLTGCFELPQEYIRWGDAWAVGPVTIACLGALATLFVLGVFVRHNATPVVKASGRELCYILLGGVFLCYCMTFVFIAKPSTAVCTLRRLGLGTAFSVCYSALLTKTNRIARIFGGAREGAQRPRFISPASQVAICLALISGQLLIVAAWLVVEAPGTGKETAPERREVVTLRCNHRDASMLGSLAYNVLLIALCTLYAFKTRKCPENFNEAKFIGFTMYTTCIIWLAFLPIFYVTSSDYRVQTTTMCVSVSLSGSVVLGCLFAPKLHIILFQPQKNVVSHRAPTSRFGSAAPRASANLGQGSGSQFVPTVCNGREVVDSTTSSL

Compound | EC50 [1] [µM] | IC50 [2] [µM] | IC50 [3] [µM] | EC50 ([4]; read-out: EC50) [µM] | EC50 [6] [µM] | Ki (Glutamate NMDA receptor) [µM] | Ki [7] [µM] | Log IC50 [3] | Log Ki (Glutamate NMDA receptor) | Ki ([8]; read-out: Ki) [µM] | Ki ([8]; read-out: Log Ki (converted)) [µM] | EC50 ([4]; read-out: Log EC50 (converted)) [µM] | Activity [5] [%]
NC(C(=O)O)c1cnn(O)c1Br (racemic) | > 1000 | > 100 | > 100 | 170 | > 1000 | 25 | – | – | – | – | – | 151 | 43
CCc1c(C(N)C(=O)O)cnn1O (racemic) | > 1000 | > 100 | > 100 | 57 | > 1000 | 32 | – | – | – | – | – | – | –
CCCCCc1c(C(N)C(=O)O)cnn1O (racemic) | > 1000 | > 100 | > 100 | > 1000 | > 1000 | > 100 | – | – | – | – | – | – | –
NC(C(=O)O)c1cnn(O)c1CCc1ccccc1 (racemic) | – | > 100 | > 100 | > 1000 | > 1000 | > 100 | – | – | – | 230 | 195 | – | –
NC(C(=O)O)c1cnn(O)c1Cc1ccccc1 (racemic) | > 1000 | > 100 | > 100 | – | > 1000 | 67 | 120 | – | – | – | – | – | –
NC(C(=O)O)c1cnn(O)c1-c1ccccc1 (racemic) | > 1000 | > 100 | > 100 | – | > 1000 | > 100 | 180 | – | – | – | – | – | –

More lines, main results first:

EC50 [1] [µM] | IC50 [2] [µM] | IC50 [3] [µM] | EC50 ([4]; read-out: EC50) [µM] | EC50 [6] [µM] | Ki (Glutamate NMDA receptor) [µM] | Ki [7] [µM] | Log IC50 [3] | Log Ki (Glutamate NMDA receptor) | Ki ([8]; read-out: Ki) [µM] | Ki ([8]; read-out: Log Ki (converted)) [µM] | Compound | EC50 ([4]; read-out: Log EC50 (converted)) [µM] | Activity [5] [%]
> 1000 | > 100 | > 100 | 72 | > 1000 | > 100 | – | – | – | – | – | CCCc1c(C(N)C(=O)O)cnn1O (racemic) | 67.6 | –
> 1000 | > 100 | > 100 | – | > 1000 | > 100 | 32 | – | – | – | – | NC(C(=O)O)c1cnn(O)c1CC1CCCCC1 (racemic) | – | –
> 1000 | > 100 | 47 | > 1000 | > 1000 | > 100 | – | -4.33 | – | – | – | NC(C(=O)O)c1cnn(O)c1C(c1ccccc1)c1ccccc1 (racemic) | – | –
> 1000 | > 100 | > 100 | > 1000 | > 1000 | > 100 | – | – | – | – | – | CCCCc1c(C(N)C(=O)O)cnn1O (racemic) | – | –
> 1000 | > 100 | > 100 | > 1000 | > 1000 | 35 | – | – | -4.47 | – | – | NC(C(=O)O)c1cnn(O)c1CC1CC1 (racemic) | – | –
– | > 100 | > 100 | – | > 1000 | 54 | 67 | – | – | 260 | – | NC(C(=O)O)c1cnn(O)c1CCCc1ccccc1 (racemic) | – | –
